According to ChEMBL document CHEMBL1142891, “Lead discovery and optimization of T-type calcium channel blockers” (Bioorg Med Chem, 2007):

Experiments:
Format in all cases: cell-based
[1] = molecular target: T1, Voltage-dependent T-type calcium channel subunit alpha-1G (Homo sapiens, UniProt O43497); assay: Inhibition of T type calcium channel subunit alpha1G expressed in HEK293 cells assessed as effect on KCl-induced increase in intracellular calcium level at 10 uM by FDSS assay
Procedure, shortened: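 HEK293 cells stably co-expressing α1G and Kir2.1 were plated at 40,000 cells/well and used the next day. Loaded 60 min at room temperature with 5 µM fluo3/AM plus 0.001% Pluronic F-127 in HEPES buffer (1.8 mM CaCl2, pH 7.4). Depolarized with 70 mM KCl in buffer containing 10 mM CaCl2; the rise in intracellular Ca2+ was read by fluorescence.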

[2] = molecular target: T1, Voltage-dependent T-type calcium channel subunit alpha-1G; assay: Inhibition of T type calcium channel subunit alpha-1G expressed in HEK293 cells assessed as effect on T-type calcium currents by patch clamp method
Procedure, shortened: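 Whole-cell patch clamp on HEK293 cells expressing α1G. Electrodes of 3-4 MΩ held internal solution (mM): 130 KCl, 11 EGTA, 5 Mg-ATP, 10 HEPES, pH 7.4. External solution (mM): 140 NaCl, 2 CaCl2, 10 HEPES, 10 glucose, pH 7.4. Currents evoked every 15 s by a 50 ms step from -100 to -30 mV. Read-out was peak current; IC50 from dose-response fits.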

[3] = molecular target: T1, Voltage-dependent T-type calcium channel subunit alpha-1G; assay: Inhibition of T type calcium channel subunit alpha-1G expressed in HEK293 cells assessed as effect on T-type calcium currents at 10 uM by patch clamp method
[4] = molecular target: Voltage-dependent T-type calcium channel subunit alpha-1H (Homo sapiens) (UniProt O95180); assay: Inhibition of T type calcium channel subunit alpha-1H expressed in Xenopus oocytes at 100 uM by FDSS assay; conditions: Oocyte
Chain of Voltage-dependent T-type calcium channel subunit alpha-1H (Homo sapiens) (O95180 whole entry): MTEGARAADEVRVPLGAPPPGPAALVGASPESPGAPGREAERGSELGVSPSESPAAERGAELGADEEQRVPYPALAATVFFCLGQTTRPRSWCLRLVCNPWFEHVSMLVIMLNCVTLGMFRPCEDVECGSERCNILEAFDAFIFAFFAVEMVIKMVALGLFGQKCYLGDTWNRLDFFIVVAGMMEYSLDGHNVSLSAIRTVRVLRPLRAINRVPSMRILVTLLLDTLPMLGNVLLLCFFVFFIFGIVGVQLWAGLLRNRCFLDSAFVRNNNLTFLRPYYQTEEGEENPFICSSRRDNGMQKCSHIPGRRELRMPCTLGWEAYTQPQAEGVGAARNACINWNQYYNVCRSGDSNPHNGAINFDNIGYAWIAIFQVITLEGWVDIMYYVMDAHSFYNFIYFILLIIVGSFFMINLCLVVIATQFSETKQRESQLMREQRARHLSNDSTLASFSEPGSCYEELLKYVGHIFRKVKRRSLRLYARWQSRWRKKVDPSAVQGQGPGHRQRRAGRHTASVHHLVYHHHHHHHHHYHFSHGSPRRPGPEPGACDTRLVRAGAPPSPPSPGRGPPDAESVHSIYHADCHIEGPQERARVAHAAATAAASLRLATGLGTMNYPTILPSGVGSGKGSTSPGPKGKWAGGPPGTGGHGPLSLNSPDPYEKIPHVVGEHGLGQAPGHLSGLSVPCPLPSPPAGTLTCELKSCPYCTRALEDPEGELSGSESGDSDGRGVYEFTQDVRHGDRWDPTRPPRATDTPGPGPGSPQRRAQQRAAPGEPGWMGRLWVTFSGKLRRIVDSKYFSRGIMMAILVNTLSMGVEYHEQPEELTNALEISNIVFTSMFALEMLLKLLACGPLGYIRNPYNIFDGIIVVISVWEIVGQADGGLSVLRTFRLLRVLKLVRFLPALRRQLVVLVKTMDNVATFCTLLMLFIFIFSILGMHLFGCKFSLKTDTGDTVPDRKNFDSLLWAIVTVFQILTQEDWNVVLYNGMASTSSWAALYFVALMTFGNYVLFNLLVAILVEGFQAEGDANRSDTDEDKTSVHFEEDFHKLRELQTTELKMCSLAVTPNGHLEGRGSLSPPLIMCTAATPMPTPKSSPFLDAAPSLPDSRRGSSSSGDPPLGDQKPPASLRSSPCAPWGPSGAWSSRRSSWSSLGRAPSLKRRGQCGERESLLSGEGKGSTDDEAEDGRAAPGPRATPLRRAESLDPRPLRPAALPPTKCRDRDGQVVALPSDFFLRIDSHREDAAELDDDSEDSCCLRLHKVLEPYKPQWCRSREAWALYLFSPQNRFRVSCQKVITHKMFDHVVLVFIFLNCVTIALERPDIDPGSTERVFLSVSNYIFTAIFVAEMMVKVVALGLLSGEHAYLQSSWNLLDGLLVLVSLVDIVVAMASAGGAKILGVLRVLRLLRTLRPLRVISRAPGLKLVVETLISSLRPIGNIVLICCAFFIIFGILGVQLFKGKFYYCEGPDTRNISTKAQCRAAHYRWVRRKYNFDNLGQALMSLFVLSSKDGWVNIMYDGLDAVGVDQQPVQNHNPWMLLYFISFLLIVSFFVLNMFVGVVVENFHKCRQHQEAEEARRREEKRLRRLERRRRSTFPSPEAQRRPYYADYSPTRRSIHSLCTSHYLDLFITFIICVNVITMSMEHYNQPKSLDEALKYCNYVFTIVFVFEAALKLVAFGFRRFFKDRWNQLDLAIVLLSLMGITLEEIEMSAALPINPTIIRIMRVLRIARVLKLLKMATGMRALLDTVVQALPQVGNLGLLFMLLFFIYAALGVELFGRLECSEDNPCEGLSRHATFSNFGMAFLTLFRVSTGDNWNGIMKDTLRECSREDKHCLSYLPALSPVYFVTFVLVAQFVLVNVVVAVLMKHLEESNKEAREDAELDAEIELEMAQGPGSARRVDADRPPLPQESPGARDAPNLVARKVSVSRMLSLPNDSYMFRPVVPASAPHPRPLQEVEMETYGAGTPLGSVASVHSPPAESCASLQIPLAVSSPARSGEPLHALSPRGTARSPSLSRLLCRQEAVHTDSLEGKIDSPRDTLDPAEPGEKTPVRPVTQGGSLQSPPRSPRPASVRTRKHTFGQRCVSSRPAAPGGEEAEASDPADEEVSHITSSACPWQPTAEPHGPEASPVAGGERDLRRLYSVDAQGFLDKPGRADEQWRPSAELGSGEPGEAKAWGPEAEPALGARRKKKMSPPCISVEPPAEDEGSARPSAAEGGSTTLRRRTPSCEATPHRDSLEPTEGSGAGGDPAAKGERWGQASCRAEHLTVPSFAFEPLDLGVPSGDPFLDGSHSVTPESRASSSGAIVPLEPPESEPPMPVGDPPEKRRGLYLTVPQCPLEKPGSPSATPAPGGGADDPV

T1 sequence (O43497 whole entry): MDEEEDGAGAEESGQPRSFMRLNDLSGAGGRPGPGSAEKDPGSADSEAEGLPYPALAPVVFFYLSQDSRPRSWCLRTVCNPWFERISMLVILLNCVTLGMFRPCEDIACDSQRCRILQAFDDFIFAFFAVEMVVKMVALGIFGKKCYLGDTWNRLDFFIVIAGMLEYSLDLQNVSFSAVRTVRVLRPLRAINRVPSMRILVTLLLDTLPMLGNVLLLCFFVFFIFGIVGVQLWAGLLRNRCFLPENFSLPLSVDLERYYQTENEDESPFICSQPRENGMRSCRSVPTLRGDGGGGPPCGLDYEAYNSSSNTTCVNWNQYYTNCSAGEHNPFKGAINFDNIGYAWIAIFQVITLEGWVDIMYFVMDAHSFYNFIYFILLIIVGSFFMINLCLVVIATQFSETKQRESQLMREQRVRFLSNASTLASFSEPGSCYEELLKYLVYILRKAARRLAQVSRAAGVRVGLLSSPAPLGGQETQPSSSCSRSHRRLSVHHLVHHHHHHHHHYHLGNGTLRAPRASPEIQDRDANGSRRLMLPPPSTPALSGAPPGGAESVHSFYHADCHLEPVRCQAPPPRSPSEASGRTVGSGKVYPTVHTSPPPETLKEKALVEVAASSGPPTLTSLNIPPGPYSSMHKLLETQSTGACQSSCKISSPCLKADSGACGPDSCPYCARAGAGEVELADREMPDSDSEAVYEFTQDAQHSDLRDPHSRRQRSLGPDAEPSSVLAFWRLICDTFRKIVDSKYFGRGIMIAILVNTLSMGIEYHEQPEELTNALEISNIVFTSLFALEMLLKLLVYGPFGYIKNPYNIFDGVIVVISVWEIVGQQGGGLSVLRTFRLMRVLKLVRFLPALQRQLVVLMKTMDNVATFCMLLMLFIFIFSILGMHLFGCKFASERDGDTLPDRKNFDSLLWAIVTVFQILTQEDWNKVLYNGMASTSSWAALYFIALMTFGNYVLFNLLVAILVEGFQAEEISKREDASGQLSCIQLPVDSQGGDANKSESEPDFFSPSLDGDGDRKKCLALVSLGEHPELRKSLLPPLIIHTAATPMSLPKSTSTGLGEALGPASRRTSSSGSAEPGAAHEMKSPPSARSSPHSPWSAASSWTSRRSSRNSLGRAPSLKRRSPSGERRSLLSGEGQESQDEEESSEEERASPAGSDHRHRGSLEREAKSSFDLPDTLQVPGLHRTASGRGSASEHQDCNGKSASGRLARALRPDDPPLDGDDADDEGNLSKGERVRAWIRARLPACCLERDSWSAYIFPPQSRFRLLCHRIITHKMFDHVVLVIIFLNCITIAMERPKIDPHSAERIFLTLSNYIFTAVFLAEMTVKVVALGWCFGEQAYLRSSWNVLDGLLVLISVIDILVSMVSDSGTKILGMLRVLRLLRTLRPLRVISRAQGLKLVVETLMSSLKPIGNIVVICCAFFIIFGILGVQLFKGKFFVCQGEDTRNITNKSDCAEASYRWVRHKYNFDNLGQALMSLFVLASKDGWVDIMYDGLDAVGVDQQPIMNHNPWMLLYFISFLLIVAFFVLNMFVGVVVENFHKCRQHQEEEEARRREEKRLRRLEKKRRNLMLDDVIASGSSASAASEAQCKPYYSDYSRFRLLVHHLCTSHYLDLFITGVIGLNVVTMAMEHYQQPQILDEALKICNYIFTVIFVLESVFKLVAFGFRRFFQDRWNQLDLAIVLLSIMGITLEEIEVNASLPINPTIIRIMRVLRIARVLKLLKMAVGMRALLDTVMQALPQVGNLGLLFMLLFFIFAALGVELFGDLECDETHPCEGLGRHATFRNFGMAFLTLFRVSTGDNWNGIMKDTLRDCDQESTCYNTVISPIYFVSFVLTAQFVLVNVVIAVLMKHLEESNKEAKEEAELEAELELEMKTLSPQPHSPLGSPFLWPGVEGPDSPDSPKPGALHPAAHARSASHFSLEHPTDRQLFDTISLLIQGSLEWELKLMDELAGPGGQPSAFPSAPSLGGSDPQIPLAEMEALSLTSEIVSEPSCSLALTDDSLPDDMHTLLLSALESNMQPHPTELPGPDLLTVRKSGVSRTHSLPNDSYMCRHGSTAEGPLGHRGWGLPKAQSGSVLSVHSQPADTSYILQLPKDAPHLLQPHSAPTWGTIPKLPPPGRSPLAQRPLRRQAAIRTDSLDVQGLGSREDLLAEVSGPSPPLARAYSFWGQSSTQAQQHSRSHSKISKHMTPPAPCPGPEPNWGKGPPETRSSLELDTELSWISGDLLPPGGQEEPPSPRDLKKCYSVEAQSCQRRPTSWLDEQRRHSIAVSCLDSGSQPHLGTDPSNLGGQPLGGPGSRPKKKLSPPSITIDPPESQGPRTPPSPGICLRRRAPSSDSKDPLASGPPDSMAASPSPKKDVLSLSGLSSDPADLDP

Compound | inhibition [1] [%] | IC50 [2] [nM] | inhibition [3] [%] | inhibition [4] [%]
O=C(CN1CCN(C(=O)CCCCN2CCN(c3ccccc3)CC2)CC1)Nc1ccccc1Cl | 25.2 |  |  | 
O=C(CCCN1CCN(c2ccccc2F)CC1)Nc1ccc(F)cc1F | 32.2 |  |  | 
O=C(CCN1CCN(c2ccccc2)CC1)Nc1ccc(F)cc1F | 33.2 |  |  | 
O=C(CCCCN1CCN(Cc2cccc(Cl)c2)CC1)N1CCN(c2ccccc2F)CC1 | 48.8 | 2440 | 87.1 | 
O=C(CCN1CCN(Cc2ccc(Cl)c(Cl)c2)CC1)Nc1ccc(F)cc1F | 34.6 |  |  | 
N#Cc1ccccc1N1CCN(CCCCC(=O)N2CCN(CC(=O)Nc3ccccc3Cl)CC2)CC1 | 7.38 |  |  | 
O=C(CCCN1CCN(Cc2ccccc2)CC1)Nc1ccc(F)cc1F | 23.2 |  |  | 
O=C(CCCN1CCN(Cc2ccc(Cl)cc2)CC1)Nc1ccc(Cl)cc1Cl | 61.3 | 280 | 91.1 | 
COc1cccc(N2CCN(CCC(=O)Nc3ccc(F)cc3F)CC2)c1 | 29.5 |  |  | 
O=C(CCCN1CCN(Cc2cccc(Cl)c2)CC1)Nc1ccc(F)cc1F | 30.2 |  |  | 
O=C(CCCCN1CCN(Cc2ccc(Cl)c(Cl)c2)CC1)N1CCN(c2ccccc2)CC1 | 56.2 | 2910 | 73.8 | 
O=C(CCCN1CCN(c2ccccc2)CC1)Nc1cc(Cl)c(Cl)c(Cl)c1 | 38.3 |  |  | 
COc1ccccc1N1CCN(CCCC(=O)Nc2cc(Cl)c(Cl)c(Cl)c2)CC1 | 33.7 |  |  | 
O=C(CCCN1CCN(Cc2ccc(Cl)cc2)CC1)Nc1ccc(F)cc1F | 48 |  |  | 
O=C(CCCN1CCN(c2ccc(F)cc2)CC1)Nc1ccc(Cl)cc1 | 32.5 | 3490 | 76.1 | 
O=C(CCCN1CCN(c2ccccc2Cl)CC1)Nc1ccc(Cl)cc1 | 37.3 | 6010 | 60.5 | 
COc1ccccc1N1CCN(CCCC(=O)Nc2ccc(Cl)cc2Cl)CC1 | 42.7 | 3340 | 79.1 | 
CCN1CCN(CCCCC(=O)N2CCN(CC(=O)Nc3cccc(C(F)(F)F)c3)CC2)CC1 |  |  |  | 23.6
O=C(CCCN1CCN(Cc2ccc(Cl)c(Cl)c2)CC1)Nc1ccc(Cl)cc1Cl | 47.6 | 750 | 94.4 | 
O=C(CCCCN1CCN(c2cccc(Cl)c2)CC1)Nc1ccccc1Cl | 54 | 1910 | 93.2 | 
O=C(CCCN1CCN(Cc2c(F)cccc2Cl)CC1)Nc1cc(Cl)c(Cl)c(Cl)c1 | 35.1 |  |  | 
O=C(CN1CCN(C(=O)CCCCN2CCN(c3ccc(F)cc3)CC2)CC1)Nc1ccccc1Cl | 34.9 |  |  | 
O=C(CCCN1CCN(Cc2ccccc2)CC1)Nc1cc(Cl)c(Cl)c(Cl)c1 | 49.4 |  |  | 
COc1cccc(N2CCN(CCCC(=O)Nc3ccc(Cl)cc3)CC2)c1 | 40.6 | 2780 | 84.1 | 
O=C(CN1CCN(C(=O)CCCCN2CCN(Cc3ccccc3)CC2)CC1)Nc1ccccc1Cl | 15.9 |  |  | 
O=C(CN1CCN(C(=O)CCCCN2CCN(c3ccccc3)CC2)CC1)Nc1cccc(C(F)(F)F)c1 |  |  |  | 53
O=C(CN1CCN(C(=O)CCCCN2CCN(Cc3cccc(Cl)c3)CC2)CC1)Nc1ccccc1Cl | 40.9 |  |  | 

Compound | inhibition [1] [%] | IC50 [2] [nM] | inhibition [3] [%] | inhibition [4] [%]
O=C(CN1CCN(C(=O)CCCCN2CCN(Cc3ccc(Cl)cc3)CC2)CC1)Nc1ccccc1Cl | 26.2 |  |  | 
O=C(CCCN1CCN(Cc2ccc(Cl)cc2)CC1)Nc1cc(Cl)c(Cl)c(Cl)c1 | 27.5 |  |  | 
O=C(CCCN1CCN(c2ccccc2F)CC1)Nc1ccc(Cl)cc1 | 36.1 | 3630 | 79.2 | 
O=C(CCN1CCN(c2ccc(F)cc2)CC1)Nc1ccc(F)cc1F | 29.7 |  |  | 
O=C(CCCN1CCN(c2ccc(F)cc2)CC1)Nc1ccc(F)cc1F | 38.1 |  |  | 
O=C(CCN1CCN(c2cccc(Cl)c2)CC1)Nc1ccc(F)cc1F | 26.4 |  |  | 
O=C(CN1CCN(C(=O)CCCCN2CCN(c3ccccc3F)CC2)CC1)Nc1ccccc1Cl | 22.1 |  |  | 
O=C(CCCN1CCN(c2ccccc2)CC1)Nc1ccc(Cl)cc1 | 30.4 | 4470 | 75.1 | 
O=C(CCCN1CCN(Cc2c(F)cccc2Cl)CC1)Nc1ccc(Cl)cc1Cl | 49.6 | 2400 | 89.6 | 
O=C(CCN1CCN(c2ccccc2F)CC1)Nc1ccc(F)cc1F | 30.3 |  |  | 
O=C(CCCN1CCN(c2cccc(Cl)c2)CC1)Nc1ccc(F)cc1F | 51 |  |  | 
O=C(CCCN1CCN(Cc2cccc(Cl)c2)CC1)Nc1ccc(Cl)cc1Cl | 50.8 | 1480 | 87.3 | 
O=C(CCCN1CCN(c2ccccc2F)CC1)Nc1cc(Cl)c(Cl)c(Cl)c1 | 20.1 |  |  | 
O=C(CCCN1CCN(c2ccc(Cl)cc2)CC1)Nc1ccc(Cl)cc1 | 48.3 | 2640 | 94.6 | 
O=C(CCCN1CCN(Cc2c(F)cccc2Cl)CC1)Nc1ccc(Cl)cc1 | 39.8 | 3270 | 72.8 | 
CCN1CCN(CCCCC(=O)N2CCN(CC(=O)Nc3cccc(Cl)c3)CC2)CC1 |  |  |  | 71.6
O=C(CCN1CCN(Cc2c(F)cccc2Cl)CC1)Nc1ccc(F)cc1F | 29.7 |  |  | 
O=C(CCCN1CCN(Cc2c(F)cccc2Cl)CC1)Nc1ccc(F)cc1F | 38.9 |  |  | 
COc1ccccc1N1CCN(CCC(=O)Nc2ccc(F)cc2F)CC1 | 37.1 |  |  | 
O=C(CCN1CCN(Cc2cccc(Cl)c2)CC1)Nc1ccc(F)cc1F | 34.7 |  |  | 
O=C(CCCN1CCN(Cc2ccccc2)CC1)Nc1ccc(Cl)cc1 | 30.8 | 3520 | 78 | 
O=C(CCCN1CCN(c2ccc(F)cc2)CC1)Nc1cc(Cl)c(Cl)c(Cl)c1 | 20.7 |  |  | 
COc1cccc(N2CCN(CCCC(=O)Nc3ccc(F)cc3F)CC2)c1 | 40.6 |  |  | 
COc1cccc(N2CCN(CCCC(=O)Nc3ccc(Cl)cc3Cl)CC2)c1 | 44.2 | 3810 | 80.3 | 
O=C(CCCN1CCN(c2cccc(Cl)c2)CC1)Nc1cc(Cl)c(Cl)c(Cl)c1 | 16.8 |  |  | 
O=C(CCCN1CCN(Cc2ccc(Cl)c(Cl)c2)CC1)Nc1ccc(F)cc1F | 59.9 |  |  | 
COc1cccc(N2CCN(CCCCC(=O)N3CCN(CC(=O)Nc4ccccc4Cl)CC3)CC2)c1 | 26.1 |  |  | 

Compound | inhibition [1] [%] | IC50 [2] [nM] | inhibition [3] [%] | inhibition [4] [%]
O=C(CCCN1CCN(Cc2ccc3c(c2)OCO3)CC1)Nc1ccc(Cl)cc1 | 33.4 | 2730 | 81.9 | 
O=C(CCCN1CCN(Cc2ccc3c(c2)OCO3)CC1)Nc1ccc(Cl)cc1Cl | 49.8 | 1670 | 88.1 | 
O=C(CCCN1CCN(Cc2ccccc2)CC1)Nc1ccc(Cl)cc1Cl | 44.9 | 3140 | 79.3 | 
O=C(CCCN1CCN(c2ccccc2Cl)CC1)Nc1ccc(F)cc1F | 42 |  |  | 
O=C(CCCN1CCN(Cc2cccc(Cl)c2)CC1)Nc1cc(Cl)c(Cl)c(Cl)c1 | 37 |  |  | 
CCN1CCN(CCCCC(=O)N2CCN(CC(=O)Nc3cccc(C)c3)CC2)CC1 | -1.36 |  |  | 
CN1CCN(CCCCC(=O)N2CCN(CC(=O)Nc3cccc(C(F)(F)F)c3)CC2)CC1 |  |  |  | < 1
COc1ccccc1N1CCN(CCCC(=O)Nc2ccc(F)cc2F)CC1 | 33 |  |  | 
O=C(CCN1CCN(c2ccccc2Cl)CC1)Nc1ccc(F)cc1F | 28.4 |  |  | 
COc1ccccc1N1CCN(CCCC(=O)Nc2ccc(Cl)cc2)CC1 | 51.8 | 2610 | 84.3 | 
O=C(CCN1CCN(Cc2ccc(Cl)cc2)CC1)Nc1ccc(F)cc1F | 33.2 |  |  | 
O=C(CN1CCN(C(=O)CCCCN2CCN(c3ccccc3)CC2)CC1)Nc1cccc(Cl)c1 |  |  |  | 75.3
COc1cccc(N2CCN(CCCC(=O)Nc3cc(Cl)c(Cl)c(Cl)c3)CC2)c1 | 21.6 |  |  | 
O=C(CCCCN1CCN(Cc2ccc(Cl)c(Cl)c2)CC1)Nc1ccccc1Cl | 55.9 | 1010 | 91 | 
O=C(CCCN1CCN(c2ccccc2Cl)CC1)Nc1cc(Cl)c(Cl)c(Cl)c1 | 13.6 |  |  | 
O=C(CCCN1CCN(Cc2cccc(Cl)c2)CC1)Nc1ccc(Cl)cc1 | 38.3 | 1800 | 92.4 | 
O=C(CCCN1CCN(c2ccccc2)CC1)Nc1ccc(F)cc1F | 36.8 |  |  | 
O=C(CCCCN1CCN(Cc2ccc(Cl)cc2)CC1)N1CCN(c2ccccc2F)CC1 | 48.3 | 1810 | 89.7 | 
O=C(CCCN1CCN(c2ccccc2F)CC1)Nc1ccc(Cl)cc1Cl | 27.4 |  |  | 
O=C(CCCN1CCN(c2cccc(Cl)c2)CC1)Nc1ccc(Cl)cc1Cl | 38.1 | 1010 | 95.4 | 
O=C(CCCN1CCN(Cc2ccc(Cl)cc2)CC1)Nc1ccc(Cl)cc1 | 33.6 | 370 | 92.6 | 
O=C(CCCN1CCN(c2ccccc2)CC1)Nc1ccc(Cl)cc1Cl | 38.5 | 4210 | 76.2 | 
CN1CCN(CCCCC(=O)N2CCN(CC(=O)Nc3cccc(Cl)c3)CC2)CC1 |  |  |  | < 1
O=C(CCCCN1CCN(Cc2ccc(Cl)cc2)CC1)N1CCN(c2ccccc2)CC1 | 50.4 | 3400 | 79.7 | 
O=C(CCN1CCN(Cc2ccccc2)CC1)Nc1ccc(F)cc1F | 21.1 |  |  | 
